How the values were obtained:
[1] = molecular target: T1, 17-beta-hydroxysteroid dehydrogenase type 1 (Homo sapiens, UniProt P14061); assay: Inhibition of human placental cytosolic 17beta-HSD1 using [3H]-E1/E1 substrate and NADH after 10 mins by HPLC based radio-detection method
T1 sequence (P14061 whole entry): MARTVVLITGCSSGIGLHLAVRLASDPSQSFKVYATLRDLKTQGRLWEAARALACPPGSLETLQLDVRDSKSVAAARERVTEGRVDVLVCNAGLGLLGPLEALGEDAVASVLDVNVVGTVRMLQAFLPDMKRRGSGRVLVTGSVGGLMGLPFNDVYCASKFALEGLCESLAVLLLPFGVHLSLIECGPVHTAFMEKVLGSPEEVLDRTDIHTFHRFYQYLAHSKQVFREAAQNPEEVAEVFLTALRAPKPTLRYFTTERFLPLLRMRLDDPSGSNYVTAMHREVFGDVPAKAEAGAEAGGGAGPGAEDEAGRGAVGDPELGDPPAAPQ
Outline: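 Cell-free assay with the cytosolic fraction of human placenta as the 17β-HSD1 source and radiolabeled E1 as substrate, with test compound present.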

[2] = molecular target: T2, Steryl-sulfatase (Homo sapiens) (UniProt P08842); assay: Inhibition of human placental microsomal STS assessed as formation of E1 at 1 uM preincubated for 30 mins followed by addition of E1S as substrate measured after 20 mins by ELISA
T2 sequence (whole entry): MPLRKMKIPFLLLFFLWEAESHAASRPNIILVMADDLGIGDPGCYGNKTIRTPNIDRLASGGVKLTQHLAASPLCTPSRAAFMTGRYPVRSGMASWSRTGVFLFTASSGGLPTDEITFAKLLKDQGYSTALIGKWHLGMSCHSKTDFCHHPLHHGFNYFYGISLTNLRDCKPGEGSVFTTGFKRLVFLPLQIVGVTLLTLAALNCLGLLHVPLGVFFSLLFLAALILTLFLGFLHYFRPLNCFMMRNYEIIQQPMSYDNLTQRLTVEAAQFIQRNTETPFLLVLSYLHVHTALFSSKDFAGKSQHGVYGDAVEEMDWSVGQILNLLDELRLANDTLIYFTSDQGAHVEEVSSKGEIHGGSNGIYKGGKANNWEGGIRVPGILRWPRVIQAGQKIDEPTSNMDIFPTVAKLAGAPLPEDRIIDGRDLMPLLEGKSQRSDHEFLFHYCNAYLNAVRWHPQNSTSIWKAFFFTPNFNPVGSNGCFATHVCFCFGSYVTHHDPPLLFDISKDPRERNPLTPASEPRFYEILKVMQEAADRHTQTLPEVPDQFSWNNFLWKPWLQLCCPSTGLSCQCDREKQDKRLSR
Outline: (§1)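 Human placental STS incubated with estrone sulfate (E1S) as substrate in the presence of inhibitor; estrone (E1) formed was quantified by ELISA.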

[3] = Stability of the compound in Tris-HCl buffer at pH 7.2 after 30 mins; format: physicochemical; details: pH 7.2, 0.5 h
Outline: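 Compound incubated in 20 mM Tris-HCl buffer, pH 7.2, at 37 °C for 30 min. Remaining parent compound was measured, with sulfamate cleavage to the phenolic OH product monitored.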

[4] = Selectivity factor, ratio of IC50 for human placental microsomal 17beta-HSD2 cells to IC50 for human placental cytosolic 17beta-HSD1
[5] = molecular target: T3, 17-beta-hydroxysteroid dehydrogenase type 2 (Homo sapiens, UniProt P37059); assay: Inhibition of human placental microsomal 17beta-HSD2 using [3H]-E2/E2 substrate and NAD+ after 20 mins by HPLC based radio-detection method
T3 sequence (P37059 whole entry): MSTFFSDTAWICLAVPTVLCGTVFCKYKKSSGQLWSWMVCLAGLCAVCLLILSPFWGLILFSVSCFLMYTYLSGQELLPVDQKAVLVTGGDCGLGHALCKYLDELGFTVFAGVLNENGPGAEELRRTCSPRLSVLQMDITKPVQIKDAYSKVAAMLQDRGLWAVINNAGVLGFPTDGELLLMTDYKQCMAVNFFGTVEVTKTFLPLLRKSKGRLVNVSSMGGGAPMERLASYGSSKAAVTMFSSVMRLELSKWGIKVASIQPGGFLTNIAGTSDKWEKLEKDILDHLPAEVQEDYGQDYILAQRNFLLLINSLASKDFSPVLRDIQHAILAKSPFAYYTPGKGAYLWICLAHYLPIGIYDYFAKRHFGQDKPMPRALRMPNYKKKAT

Steryl-sulfatase [6] = molecular target: T4, Steryl-sulfatase (Homo sapiens, UniProt P08842); assay: Inhibition of human placental microsomal STS assessed as formation of E1 preincubated for 30 mins followed by addition of E1S as substrate measured after 20 mins by ELISA; outline: as §1
T4 sequence (P08842 whole entry): T2 sequence (whole entry)

Steryl-sulfatase [7] = molecular target: T4, Steryl-sulfatase; assay: Inhibition of STS in human T47D cells preincubated for 1 hr followed by addition of [3H]-E1S/E1S as substrate measured after 24 hrs by HPLC based radio-detection method; format: cell-based
[8] = molecular target: T1, 17-beta-hydroxysteroid dehydrogenase type 1; assay: Inhibition of 17beta-HSD1 in human T47D cells preincubated for 1 hr followed by addition of [3H]-E1/E1 as substrate measured after 30 mins by HPLC based radio-detection method; format: cell-based
Steryl-sulfatase [9] = molecular target: T4, Steryl-sulfatase; assay: Irreversible inhibition of STS in human T47D cells preincubated for 2 hrs followed by compound washout and addition of [3H]-E1S/E1S as substrate measured after 24 hrs by HPLC based radio-detection method; format: cell-based
T47D = assay: Antiproliferative activity against E1S/E1-stimulated human T47D cells assessed as reduction in cell viability measured after 7 days after MTT assay; format: functional, cell-based

| IC50 [1] | inhibition [2] | Stability [3] | IC50 [5] | IC50 (Steryl-sulfatase [6]) | IC50 (Steryl-sulfatase [7]) | IC50 [8] | IC50 (Steryl-sulfatase [9]) | SMILES | Ratio IC50 [4] | Activity (T47D) |
| --- | --- | --- | --- | --- | --- | --- | --- | --- | --- | --- |
| 2.2 nM | < 10% | Stable | 31.3 nM |  |  |  |  | NS(=O)(=O)Oc1cccc(-c2ccc(C(=O)c3c(F)ccc(O)c3F)s2)c1 | 14.2 |  |
| 3.4 nM | < 10% | Stable | 28 nM |  |  |  |  | NS(=O)(=O)Oc1ccc(-c2ccc(C(=O)c3c(F)ccc(O)c3F)s2)cc1 | 8.2 |  |
| 2.5 nM |  | Stable | 13.7 nM | 81.8 nM | 5.1 nM | 20 nM | 5.7 nM | NS(=O)(=O)Oc1ccc(-c2ccc(C(=O)c3c(F)ccc(O)c3F)s2)cc1F | 5.5 | Dose-dependent effect |
| 32.4 nM |  | Stable | 31.2 nM | 221 nM |  |  |  | Cc1cc(-c2ccc(C(=O)c3c(F)ccc(O)c3F)s2)ccc1OS(N)(=O)=O | 1 |  |
| 12.2 nM |  | Stable | 22.2 nM | 19.5 nM | 2.1 nM | 42.1 nM | 3.1 nM | NS(=O)(=O)Oc1ccc(-c2ccc(C(=O)c3c(F)ccc(O)c3F)s2)c(F)c1 | 1.8 | Dose-dependent effect |
| 22.5 nM | < 10% | Stable | 4.1 nM |  |  |  |  | NS(=O)(=O)Oc1ccccc1-c1ccc(C(=O)c2c(F)ccc(O)c2F)s1 | 0.2 |  |
| 7.1 nM |  | Stable | 17.4 nM | 123 nM |  |  |  | NS(=O)(=O)Oc1cccc(-c2ccc(C(=O)c3c(F)ccc(O)c3F)s2)c1F | 2.5 |  |

Reference: ChEMBL document CHEMBL4049440, “First Dual Inhibitors of Steroid Sulfatase (STS) and 17β-Hydroxysteroid Dehydrogenase Type 1 (17β-HSD1): Designed Multiple Ligands as Novel Potential Therapeutics for Estrogen-Dependent Diseases” (J Med Chem, 2017)
